Published values pooled from the literature.
Each line is one published result; the experiments were not run side by side.
COQ8A: Atypical kinase COQ8A, mitochondrial (COQ8A, Homo sapiens, UniProt Q8NI60)
HTR5A: 5-hydroxytryptamine receptor 5A (HTR5A, Homo sapiens, UniProt P47898)
KIT V560G: Mast/stem cell growth factor receptor Kit (KIT, Homo sapiens, UniProt P10721, V560G)

Structure (SMILES)	target	observed	mode	technique	concentration	notes	inhibition
O=C(Oc1nsnc1N1CCC(Cc2ccccc2)CC1)N1CCCCC1	Monoacylglycerol lipase ABHD6 (ABHD6, Homo sapiens, UniProt Q9BV23)	enzyme activity	inhibitor	fluorescence	1 µM	lysate	15%
CS(=O)(=O)Nc1cccc(-c2csc(NC(=O)CSc3nc4nccnc4c(=O)n3CCc3ccccc3)n2)c1	COQ8A	enzyme activity	inhibitor		10 µM		14%
O=C(c1ccc(F)cc1)N(Cc1ccccc1)C1CCCCC1	D(4) dopamine receptor (DRD4, Homo sapiens, UniProt P21917, del265-296)	cell-free assay			10 µM		1%
O=C(Nc1ccc(S(=O)(=O)N2CCC(Cl)CC2)cc1)c1ccc([N+](=O)[O-])o1	D(4) dopamine receptor (DRD4, Homo sapiens, UniProt P21917)	ligand displacement		radioligand	10 µM		1%
CCCNc1nc2ccccc2n1Cc1ccc(Cl)cc1	HTR5A	ligand displacement			10 µM		24.8%
Cn1cnc(Br)c1C1=CN(c2ncnc3[nH]cnc23)CCS1	Mitogen-activated protein kinase kinase kinase 19 (MAP3K19, Homo sapiens, UniProt Q56UN5)	enzyme activity	inhibitor	radiometric	50 nM		29.5%
O=C(CSc1nc2nccnc2c(=O)n1CCc1ccccc1)Nc1ccccc1	Phosphatidylinositol 4-kinase alpha (PI4KA, Homo sapiens, UniProt P42356)	enzyme activity	inhibitor		10 µM		< 20%
CC/C(=N\NC(=O)NCc1cccc(O)c1)c1ccc(O)c(C)c1O	KIT V560G	enzyme activity	inhibitor		0.1 µM		0.1%
N#Cc1cc(Cn2c(N3CCCC3)nc3ccccc32)ccc1F	HTR5A	ligand displacement			10 µM		-15%
CCN1CC(c2ccccc2)c2cc(OC)c(OC)c3c2C1Cc1cc2c(cc1-3)OCO2 (centres unmarked)	HTR5A	ligand displacement		radioligand	10 µM		-12.1%
COc1cc(-c2cc(-c3ccc(N4CCNCC4)cc3)cnc2N)cc(OC)c1OC	KIT V560G	enzyme activity	inhibitor		0.1 µM		4%
CN(C)C1CCN(CC#Cc2nn(C3CCCC3)c3nc(NCc4ccccc4)ncc23)C1 (centres unmarked)	Protein kinase C iota type (PRKCI, Homo sapiens, UniProt P41743)	enzyme activity	inhibitor	FRET	1 µM		5%
O=C(CSc1nc2nccnc2c(=O)n1CCc1ccccc1)Nc1nccs1	COQ8A	enzyme activity	inhibitor		10 µM		10%
CCN(CC)c1ccc(C2Nc3ccc(C(=O)c4ccccc4)cc3NC3=C2C(=O)CC(C)(C)C3)cc1 (centres unmarked)	HTR5A	ligand displacement		radioligand	10 µM		85%
